Screening results: PubChem, Johns Hopkins Ion Channel Center
TRPC6 inh: mouse TRPC6 channel inhibition; B-score at 10 µM; hit rate 1.1% among 310,000; HEK293-TRPC6, membrane potential dye, ACh-evoked depolarization; stronger effect = lower value; AID 2553;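 active means B-score under library mean minus 3 SD, initial fluorescence not abnormally high, positive integrated signal ratio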;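 further: B-score derived from integrated fluorescence ratio over the kinetic read; more negative B-score means stronger inhibition of depolarization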
TRPC4 inh: TRPC4 (mouse) channel inhibition. Q9QUQ5. HEK293 TRPC4beta/mu-opioid, DAMGO-evoked Fluo4 calcium flux; stronger effect = lower value. B-score at 10 µM. hit rate 0.39% among 300,000;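 active means B-score over 3 SD under the library average, no early fluorescence shift, positive overall ratio signal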
Target sequence (Q9QUQ5 whole entry, looked up): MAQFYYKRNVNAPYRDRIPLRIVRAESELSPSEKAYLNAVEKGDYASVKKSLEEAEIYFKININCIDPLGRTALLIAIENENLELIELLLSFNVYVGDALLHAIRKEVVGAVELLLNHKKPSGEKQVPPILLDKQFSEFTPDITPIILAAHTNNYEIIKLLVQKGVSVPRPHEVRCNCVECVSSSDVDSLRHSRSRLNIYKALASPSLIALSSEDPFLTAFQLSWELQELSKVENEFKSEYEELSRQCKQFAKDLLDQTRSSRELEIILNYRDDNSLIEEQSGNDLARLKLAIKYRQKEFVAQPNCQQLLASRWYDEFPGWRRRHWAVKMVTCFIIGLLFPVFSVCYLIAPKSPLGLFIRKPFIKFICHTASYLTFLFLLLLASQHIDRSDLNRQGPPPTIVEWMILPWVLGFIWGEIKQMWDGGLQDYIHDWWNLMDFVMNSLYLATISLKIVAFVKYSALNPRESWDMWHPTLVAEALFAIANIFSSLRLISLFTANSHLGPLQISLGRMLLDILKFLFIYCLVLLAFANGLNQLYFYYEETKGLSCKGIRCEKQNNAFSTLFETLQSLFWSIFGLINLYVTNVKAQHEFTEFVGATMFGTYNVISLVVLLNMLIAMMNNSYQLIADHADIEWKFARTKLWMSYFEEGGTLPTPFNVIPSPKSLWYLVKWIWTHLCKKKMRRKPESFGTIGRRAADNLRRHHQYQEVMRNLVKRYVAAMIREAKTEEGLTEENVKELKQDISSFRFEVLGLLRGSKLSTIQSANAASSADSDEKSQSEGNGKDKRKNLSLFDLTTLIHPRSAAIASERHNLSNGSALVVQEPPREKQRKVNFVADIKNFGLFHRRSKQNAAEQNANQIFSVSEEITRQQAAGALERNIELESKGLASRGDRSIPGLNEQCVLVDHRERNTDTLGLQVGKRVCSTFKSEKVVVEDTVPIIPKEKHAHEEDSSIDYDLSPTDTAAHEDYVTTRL
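Assay system – HEK293 line stably carrying TRPC4beta and mu-opioid receptor · Doses – single dose · Detection – Fluo4 calcium-dye fluorescence, kinetic read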
TRPC4 PAM: allosteric potentiators of mouse TRPC4 channel. Q9QUQ5. HEK293 TRPC4beta/mu-opioid, DAMGO EC20, Fluo-4 Ca2+ flux; stronger effect = higher value. B-score at 10 µM. hit rate 0.42% among 310,000;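 active means B-score of calcium response area above 5 SD of library B-scores, with initial fluorescence ratio within 5 SD of library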;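 further: B-score of integrated fluorescence ratio over time as area under calcium response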
TRPC6 act: activates the mouse TRPC6 cation channel | Q61143 | HEK293-TRPC6 membrane potential dye fluorescence; stronger effect = higher value | B-score at 10 µM | hit rate 0.13% among 310,000 | AID 2550;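 active means B-score of the integrated fluorescence ratio above library mean plus 3 SD, and starting fluorescence ratio within library mean plus 5 SD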;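 further: higher score means more depolarization so channel activation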
TRPC4 act: opens the mouse TRPC4 cation channel; Q9QUQ5; HEK293 TRPC4beta/mu-opioid, Fluo4 calcium fluorescence; stronger effect = higher value; B-score at 10 µM; hit rate 0.49% among 310,000;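 active means B-score above 5 SD of library B-scores, and initial fluorescence ratio not above library mean plus 5 SD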;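 further: positive B-score marks a calcium rise read as TRPC4 activation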
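Technique: kinetic Fluo4 calcium fluorescence; Test system: TRPC4beta and mu-opioid receptor HEK293 stable cells; Measure: B-scored integrated calcium fluorescence ratio; Benchmarks: low control buffer alone, high control maximal DAMGO; Schedule: 45 min room-temperature Fluo4 loading, 110 s read.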
TRPC4 spec 2: second selectivity test of TRPC6 inhibitors: effect on mouse TRPC4. HEK293 TRPC4/MOR, membrane potential dye fluorescence; channel activated by saturating DAMGO dose. inhibition, % at 10 µM. AID 2776. hit rate 42% among 920. shares compounds with TRPC6 inh;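 active means compounds whose fluorescence signal differed from control wells by over 3 SD, either direction, in both duplicate plates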
TRPC4 spec: mouse TRPC4 off-target activity of TRPC6 inhibitors; shares compounds with TRPC6 inh; HEK293 TRPC4/mu-opioid, membrane potential fluorescence; activity change, negative = inhibition, % at 10 µM; hit rate 61% among 920;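 active means rise or fall in signal beyond 3 SD of buffer-only wells in both replicate plates, either sign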;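 further: integrated kinetic ratio of fluorescence range over baseline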
HEK293 MPD ctr 2-1: second counter-screen for TRPC6 inhibitors: parental HEK293 cells; signal change vs control, % at 10 µM; hit rate 31% among 920; parental HEK293 membrane potential dye fluorescence; maximal acetylcholine challenge after compound addition; shares compounds with TRPC6 inh;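 active means membrane potential signal moving either way by over 3 SD of the maximum-effect control, in both duplicate plates, meaning non-specific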
HEK293 MPD ctr-1: checks TRPC6 inhibitor effects in parental HEK293 cells | hit rate 60% among 920 | parental HEK293 membrane potential dye fluorescence | membrane potential signal change, % at 10 µM | shares compounds with TRPC6 inh;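 active means membrane potential signal shifting up or down by more than 3 SD of buffer-only wells, on both duplicate plates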
HEK293 MPD ctr-2: counter-screen for TRPC6 modulators: effect in parental HEK293 cells | shares compounds with TRPC6 inh | membrane potential dye fluorescence | membrane potential signal change, % at 10 µM | hit rate 51% among 2,400 | AID 488924;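 active means membrane potential signal moves up or down beyond 5 SD from buffer-only wells, on both duplicate plates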
HEK293 MPD ctr 2-2: parental HEK293 nonspecific activity of TRPC6 modulators, second screen; shares compounds with TRPC6 inh; membrane potential dye fluorescence; after compound, maximal acetylcholine stimulation; inhibition, % at 10 µM; hit rate 14% among 2,400; AID 488926;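 active means membrane potential signal drops by more than 5 SD from the mean control signal, in both duplicate plates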;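 further: plate controls were acetylcholine ECmax control wells for no effect and buffer only wells for full effect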
TRPC4/MOR mod: selectivity of TRPC6 modulators against mouse TRPC4. shares compounds with TRPC6 inh. HEK293 TRPC4/mu-opioid, membrane potential fluorescence. percent change from control (negative = decrease, positive = increase), % at 10 µM. hit rate 69% among 2,400. AID 488927;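 active means membrane potential signal moved up or down beyond 5 SD of buffer control wells, in both duplicate plates, actives on both sides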;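 further: plate controls were assay buffer wells for no effect and DAMGO maximal-effect wells for full effect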
TRPC4/MOR inh 2: mouse TRPC4 off-target activity of TRPC6 modulators, second screen; shares compounds with TRPC6 inh; HEK293 TRPC4/mu-opioid, membrane potential dye fluorescence; stimulated with maximal-effect DAMGO; inhibition, % at 10 µM; hit rate 55% among 2,400; AID 488928;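 active means drop in membrane potential signal beyond 5 SD of the control wells in both duplicate plates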;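 further: TRPC4 counter screen for TRPC6 hits run under conditions tuned for TRPC6 not TRPC4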
TRPC6 block conf: mouse TRPC6 inhibitor confirmation; shares compounds with TRPC6 inh; HEK293-TRPC6, membrane potential dye, ACh-evoked depolarization; inhibition, % at 10 µM; hit rate 43% among 3,300; AID 488960;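 active means fluorescence ratio falls more than 5 SD below the full-stimulation control mean, in both duplicate runs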;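 further: integrated fluorescence ratio of peak minus minimum over baseline after agonist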
TRPC6 act confirm: confirmation of mouse TRPC6 activators; HEK293-TRPC6 membrane potential dye fluorescence, FDSS; activation, % at 10 µM; hit rate 11% among 2,800; shares compounds with TRPC6 inh;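 active means ratio signal rise beyond 5 SD above unstimulated control wells' mean, seen in both duplicate runs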;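 further: plate controls were buffer EC0 wells for no effect and acetylcholine ECmax response for full effect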
* hit, by the source's call; ! = a repeat was not active. The list is not random: actives were taken first. Their share in the collection is about 2.3%.

`N#Cc1cnn(Cc2ccccc2)c1N` gave TRPC6 inh -6.24*, TRPC4 inh inactive, TRPC4 PAM inactive, TRPC6 act inactive, TRPC4 act inactive, HEK293 MPD ctr-2 inactive, HEK293 MPD ctr 2-2 inactive, TRPC4/MOR mod inactive, TRPC4/MOR inh 2 inactive, TRPC6 block conf inactive and TRPC6 act confirm inactive.
Screening CN1CCN(C2CCN(S(=O)(=O)c3ccc(C(C)(C)C)cc3)CC2)CC1 returned TRPC6 inh inactive, TRPC4 inh inactive, TRPC4 PAM inactive, TRPC6 act 13.4*, TRPC4 act inactive, HEK293 MPD ctr-2 193.0%*, HEK293 MPD ctr 2-2 inactive, TRPC4/MOR mod 32.5%*, TRPC4/MOR inh 2 inactive, TRPC6 block conf inactive and TRPC6 act confirm 104.0%*.
`CC(=O)c1cccc(Nc2cc(C)nc3c(C)cc(C)cc23)c1` gave TRPC6 inh -5.75*, TRPC4 inh -6*, TRPC4 PAM inactive, TRPC6 act inactive, TRPC4 act inactive, HEK293 MPD ctr-2 -102.0%*, HEK293 MPD ctr 2-2 75.5%*, TRPC4/MOR mod -21.5%*, TRPC4/MOR inh 2 65.0%*, TRPC6 block conf 56.5%* and TRPC6 act confirm inactive.
For CC(=O)Nc1ccc(S(=O)(=O)n2cnc(C)c2)cc1 the results were TRPC6 inh inactive, TRPC4 inh inactive, TRPC4 PAM inactive, TRPC6 act inactive and TRPC4 act inactive.
For Cc1ccc(-c2cnc(SCCNC(=O)c3ccco3)[nH]2)cc1 the results were TRPC6 inh inactive, TRPC4 inh inactive, TRPC4 PAM inactive, TRPC6 act inactive and TRPC4 act inactive.
For O=C(CCC1CCCCC1)Nc1cccc(C(=O)Nc2ccc(C(=O)O)cc2)c1 the results were TRPC6 inh inactive, TRPC4 inh inactive, TRPC4 PAM inactive, TRPC6 act inactive and TRPC4 act inactive.
`CN(C)CCCN1c2ccccc2Sc2ccc(C(F)(F)F)cc21` gave TRPC6 inh -7.23*, TRPC4 inh inactive, TRPC4 PAM inactive, TRPC6 act inactive, TRPC4 act inactive, TRPC4 spec 2 70.5%*, TRPC4 spec 1.5%*, HEK293 MPD ctr 2-1 inactive, HEK293 MPD ctr-1 inactive, TRPC6 block conf inactive and TRPC6 act confirm inactive.
Screening OCCNCc1cccc(OCc2ccc(Cl)cc2)c1 returned TRPC6 inh inactive, TRPC4 inh inactive, TRPC4 PAM inactive, TRPC6 act inactive and TRPC4 act inactive.
`OCCNc1nc(-c2ccccc2)nc2ccccc12` gave TRPC6 inh inactive, TRPC4 inh inactive, TRPC4 PAM inactive, TRPC6 act inactive and TRPC4 act inactive.
For O=[N+]([O-])c1cc([N+](=O)[O-])c2c(=Nc3ccccc3)n(-c3ccccc3)n(O)c2c1 the results were TRPC6 inh -7.15*, TRPC4 inh inactive, TRPC4 PAM inactive, TRPC6 act inactive, TRPC4 act inactive, TRPC4 spec 2 49.5%*, TRPC4 spec -13.5%*, HEK293 MPD ctr 2-1 inactive, HEK293 MPD ctr-1 -183.5%*, TRPC6 block conf inactive and TRPC6 act confirm inactive.
Screening O=C1COc2ccc(S(=O)(=O)Nc3ccc(F)cc3)cc2N1 returned TRPC6 inh inactive, TRPC4 inh inactive, TRPC4 PAM inactive, TRPC6 act inactive and TRPC4 act inactive.
`O=C1CC2(CCN(C(=O)c3ccc(Br)cc3)CC2)Oc2ccccc21` gave TRPC6 inh inactive, TRPC4 inh inactive, TRPC4 PAM inactive, TRPC6 act inactive and TRPC4 act inactive.
O=C1CC(NS(=O)(=O)c2cccs2)CN1c1cccc(F)c1 (stereo not given) was read as TRPC6 inh inactive, TRPC4 inh inactive, TRPC4 PAM inactive, TRPC6 act inactive and TRPC4 act inactive.
`O=C(CSc1ncc(-c2ccccc2)n1CC1CCCO1)N1CCCCC1` (stereo not given) gave TRPC6 inh -5.98*, TRPC4 inh inactive, TRPC4 PAM inactive, TRPC6 act inactive, TRPC4 act inactive, HEK293 MPD ctr-2 99.5%*, HEK293 MPD ctr 2-2 inactive, TRPC4/MOR mod 13.0%*, TRPC4/MOR inh 2 inactive and TRPC6 block conf inactive.
`Cc1ccc2nc(NCc3ccccc3)[nH]c2c1` gave TRPC6 inh -6.53*, TRPC4 inh -5*, TRPC4 PAM inactive, TRPC6 act inactive, TRPC4 act inactive, HEK293 MPD ctr-2 inactive, HEK293 MPD ctr 2-2 inactive, TRPC4/MOR mod inactive, TRPC4/MOR inh 2 97.5%*, TRPC6 block conf 49.0%* and TRPC6 act confirm inactive.
Screening COCCCC/C(=N\OCCN)c1ccc(C(F)(F)F)cc1 returned TRPC6 inh -5.02*!, TRPC4 inh inactive, TRPC4 PAM inactive, TRPC6 act inactive, TRPC4 act inactive, HEK293 MPD ctr-2 inactive, HEK293 MPD ctr 2-2 inactive, TRPC4/MOR mod 12.5%*, TRPC4/MOR inh 2 48.0%*, TRPC6 block conf 43.0%* and TRPC6 act confirm inactive.
